Data taken from ChEMBL document CHEMBL1124234, “Beta-substituted phenethylamines as high-affinity mechanism-based inhibitors of dopamine beta-hydroxylase” (J Med Chem, 1988).
Active and inactive are the calls of the source. No cut-off for these calls is given here.

How the values were obtained:
[1] = target: T1, Dopamine beta-hydroxylase (Bos taurus, UniProt P15101); experiment: KI value was determined from plots of 1/kinact(observed) vs 1/[inhibitor]; e denotes 'Minimal time dependent inactivation'
T1 sequence (P15101 whole entry): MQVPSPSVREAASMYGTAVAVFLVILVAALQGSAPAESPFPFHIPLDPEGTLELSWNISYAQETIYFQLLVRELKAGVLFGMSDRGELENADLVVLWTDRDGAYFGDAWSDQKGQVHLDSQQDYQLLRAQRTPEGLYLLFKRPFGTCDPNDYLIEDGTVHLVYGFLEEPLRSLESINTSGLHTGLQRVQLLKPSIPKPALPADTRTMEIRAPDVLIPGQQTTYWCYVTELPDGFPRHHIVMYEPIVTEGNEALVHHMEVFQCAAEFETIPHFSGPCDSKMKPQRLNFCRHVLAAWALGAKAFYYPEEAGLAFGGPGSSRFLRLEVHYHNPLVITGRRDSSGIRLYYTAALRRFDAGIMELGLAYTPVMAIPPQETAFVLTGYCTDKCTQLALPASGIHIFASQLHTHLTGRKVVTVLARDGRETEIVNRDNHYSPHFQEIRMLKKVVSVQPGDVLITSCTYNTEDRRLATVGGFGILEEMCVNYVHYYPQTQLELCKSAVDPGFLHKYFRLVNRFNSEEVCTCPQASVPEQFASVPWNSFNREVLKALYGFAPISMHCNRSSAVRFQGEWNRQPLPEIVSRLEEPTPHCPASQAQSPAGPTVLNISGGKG
In short: (§1)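 Homogeneous bovine DBH (specific activity 30-42 units/mg at pH 5.0) was used in 50 mM sodium acetate at pH 5.0 and ionic strength 0.2, with 1 mg/mL catalase, 10 μM Cu²⁺ and 10 mM ascorbic acid at 37 °C. O₂ was held at 0.24 mM, so kinact values are apparent. kinact(observed) came from log % activity remaining vs time. KI and kinact came from 1/kinact(obs) vs 1/[inhibitor] plots using at least four inhibitor concentrations. Values are mean ± SEM.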

[2] = target: T2, Dopamine beta-hydroxylase (Bos taurus) (UniProt P15101); experiment: Kinact value is determined from a plot of log(percent enzyme activity remaining) vs times; e denotes 'Minimal time dependent inactivation'; in short: as §1
T2 sequence (whole entry): T1 sequence (P15101 whole entry)

[3] = target: T2, Dopamine beta-hydroxylase (Bos taurus); experiment: Kis value for the affinity towards homogenous bovine dopamine beta-hydroxylase (DBH)
In short: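 Competitive inhibition constant was measured against tyramine substrate without fumarate, using homogeneous bovine DBH (30-42 units/mg at pH 5.0). Conditions were pH 5.0, ionic strength 0.2, 50 mM sodium acetate, 1 mg/mL catalase, 10 μM Cu²⁺, 10 mM ascorbate and 37 °C. Kis was obtained by kinetic fitting and is reported as mean ± SEM.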

[4] = target: T2, Dopamine beta-hydroxylase (Bos taurus); experiment: Kinact value is determined from a plot of log(percent enzyme activity remaining) vs times; in short: as §1
[5] = target: T1, Dopamine beta-hydroxylase; experiment: KI value was determined from plots of 1/kinact(observed) vs 1/[inhibitor]; Apparent values at pH 5.0, 0.24 mM O2
[6] = target: T2, Dopamine beta-hydroxylase (Bos taurus); experiment: Kinact value is determined from a plot of log(percent enzyme activity remaining) vs times; Apparent values at pH 5.0, 0.24 mM O2
[7] = target: T1, Dopamine beta-hydroxylase; experiment: KI value was determined from plots of 1/kinact(observed) vs 1/[inhibitor]; in short: as §1

Structure (SMILES)	Ki [1]	K inact [2]	Kis [3] [µM]	other results
C=CC(CN)c1ccccc1 (centres undefined)	Inactive	inactive	670	–
C#CC(CN)c1ccc(O)cc1 (single isomer, unassigned; (-)) [listing 1 of 2 here]	–	–	33.9	K inact [4]: 0.184 min⁻¹
C=CC(CN)c1ccc(O)cc1 (centres undefined)	Inactive	inactive	82	–
C=C(CN)c1ccc(O)cc1	–	–	–	Ki [5]: 520 µM; K inact [6]: 0.81 min⁻¹
C#CC(CN)c1ccc(O)cc1 (stereo in doubt; (+\-)3) [listing 1 of 2 here]	–	–	–	Ki [7]: 15.7 µM
C#CC(CN)c1ccccc1 (centres undefined)	Inactive	inactive	160	–
Oc1ccc(CC2CC2)cc1	–	–	–	Ki [7]: 12000 µM; K inact [4]: 1.8 min⁻¹
C#CC(CN)c1cccc(O)c1 (centres undefined)	Inactive	inactive	190	–
C#CC(CN)c1ccc(O)cc1 (stereo in doubt; (+)3) [listing 1 of 2 here]	–	inactive	7.9	–
C#CC(CN)c1ccc(O)cc1 (stereo in doubt; (+)3) [listing 2 of 2 here]	Inactive	–	–	–
C=CC(CN)c1cccc(O)c1 (centres undefined)	Inactive	inactive	1270	–
C#CC(CN)c1ccc(O)cc1 (stereo in doubt; (+\-)3) [listing 2 of 2 here]	–	–	13.6	K inact [4]: 0.023 min⁻¹
C=C(CN)c1cccs1	–	–	–	K inact [4]: 0.124 min⁻¹
C#CC(CN)c1ccc(O)cc1 (single isomer, unassigned; (-)) [listing 2 of 2 here]	–	–	–	Ki [7]: 57 µM
